Screens as filed in PubChem BioAssay.
A selection: hits, their analogues and other compounds. The true share with any hit is near 4.8%.
Jurkat NFkB inh = inhibitors of the PMA/ionomycin-induced NF-kB reporter in Jurkat cells. inhibition, % at 4 µM. 330,000 tested, 0.53% active. PMA/ionomycin-induced NF-kB luciferase reporter, luminescence; in the data active = inhibition above about 50%
697 NFkB inh = lowers PMA/ionomycin-induced NF-kB signal in 697 B cells. 697 B-cell NF-kB luciferase reporter, 16 h. inhibition, % at 4 µM. 330,000 tested, 0.33% active. AID 435022; in the data active = inhibition above about 35%
T cruzi inh = T. cruzi replication inhibition; 300,000 tested, 1.4% active; T. cruzi beta-gal in NIH3T3, luminescence, 90 h; inhibition, % (test concentration not listed); AID 1885;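 active = mean inhibition across valid replicates above about 55%, limit read from the data; inconclusive = mean below that limit but half or more replicates reach it; inactive = mean below it, under half of replicates reach it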;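 also: signal also drops with host cell toxicity which is not excluded here; higher percent means less beta-gal luminescence so fewer parasites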
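System: mouse NIH/3T3 fibroblasts infected with β-gal-expressing T. cruzi Tulahuen C4 / Input: NIH/3T3 cells, 5,000 per well / Buffer or medium: Low-serum DMEM with 2% FBS / Probe or stimulus: 5000 reporter trypomastigotes per well / Schedule: ≥90 h infection period, 3 h prior cell attachment / Measured by: GalScreen luminescence, 60 min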
HSF-1 act = increases HSF-1 driven luciferase reporter signal. 300,000 tested, 1.7% active. activation, % at 9 µM. NIH3T3-HGL HSF-1 luciferase reporter, MG132, 8 h; 100% = twice DMSO control signal;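 active = mean replicate activation of at least 50% with a set share of replicates each reaching 50%; inconclusive = only one of those two conditions met; inactive = mean below 50% and too few replicates reaching it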
HSF1 inhib = HSF1 inhibition; activity change, negative = inhibition, % at 7.5 µM (by protocol); NIH3T3-HGL HSE-luciferase, MG132-induced, luminescence 8 h; hits give low values; 300,000 tested, 0.77% active;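 active = more than half of replicate wells show activity change below -50%, luminescence cut by over half; inconclusive = some wells, but at most half, below -50%; inactive = no replicate well below -50%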;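 also: luciferase reports HSF-1 transcriptional activity via heat shock element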
GPR7 antagonist = human neuropeptides B/W receptor 1 antagonism; P48145; GPR7-expressing cells, fluorescence antagonist assay; inhibition, % at 4.4 µM; 290,000 tested, 1.1% active; AID 1861; in the data active = inhibition above about 16%, passing the limit was not always enough;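 also: cells stimulated with the agonist NPW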
Target sequence (P48145 whole entry, looked up): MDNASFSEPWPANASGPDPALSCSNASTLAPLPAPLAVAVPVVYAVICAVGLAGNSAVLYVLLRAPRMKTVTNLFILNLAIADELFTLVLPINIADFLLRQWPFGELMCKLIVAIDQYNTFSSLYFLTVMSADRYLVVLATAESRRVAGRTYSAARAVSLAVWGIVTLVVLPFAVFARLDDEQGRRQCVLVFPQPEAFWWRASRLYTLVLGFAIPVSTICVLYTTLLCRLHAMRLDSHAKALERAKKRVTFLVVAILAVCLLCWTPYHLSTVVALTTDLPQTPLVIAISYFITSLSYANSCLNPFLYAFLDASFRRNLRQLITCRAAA
Large screens that a line does not name were inactive.

COc1cc(NC(=O)CCc2c(C)nc3nc(C)nn3c2C)cc(OC)c1	none
COC(=O)c1ccc(CN2CCN(C3CCCCC3)C(CCO)C2)cc1 (stereo not given)	HSF1 inhib -64.2
N=c1c2c(-c3ccccc3)c(-c3ccccc3)oc2ncn1CCCN1CCOCC1	none
CCOc1cccc(/C=N/NC(=O)c2ccc3c(c2)OCCO3)c1O	none
COc1ccccc1CN1CC(C(=O)NCCN(C)CCc2ccccc2)CCC1=O (stereo not given)	T cruzi inh 60.4
Cc1nnc(Nc2ccc(S(N)(=O)=O)cc2)c2ccccc12	none
Cc1nn(-c2cc(N3CCCC3)ccc2[N+](=O)[O-])c(=O)c2ccccc12	none
N#Cc1c(SCc2c(Cl)cccc2Cl)nc(N)[nH]c1=S	none (no result: T cruzi inh, HSF-1 act, HSF1 inhib, GPR7 antagonist)
OC(CNCc1ccco1)Cn1c2ccc(Br)cc2c2cc(Br)ccc21 (stereo not given)	HSF-1 act 61
CC1CC(C)CN(C(=O)CNC(=O)c2ccc3ccccc3c2)C1 (stereo not given)	none
O=C(CNC(=O)C(c1ccccc1)c1ccccc1)N/N=C\c1ccc(C(=O)O)cc1	none
COc1ccc(C(=O)C2CCCN(Cc3c(C)[nH]c4ccccc34)C2)c(OC)c1 (stereo not given)	T cruzi inh 62.2
CCC1(c2ccc(Cl)cc2)NC(=S)N(c2ccc(C)cc2)N1 (stereo not given)	HSF-1 act 61
O=C(c1ccc2nccnc2c1)N1CCCC(Nc2ccc(F)c(F)c2)C1 (stereo not given)	HSF-1 act 59.3
CC(=O)NCCCC(=O)NNC1CC(=O)N(c2cccc(Cl)c2)C1=O (stereo not given)	none
CCN1CC(CN(C)Cc2nc(-c3ccc(OC)c4ccccc34)oc2C)CC1=O (stereo not given)	none
Cc1ccc(S(=O)(=O)NC(C)(C)CSc2nncn2N)cc1	HSF1 inhib -77.3
COC(=O)C1CCN(Cc2ccc(OCCCN3CCN(c4ccc([N+](=O)[O-])cc4)CC3)cc2)CC1	T cruzi inh 61
CN1CCN(CCNC(=O)Cn2c(=O)c3cccn3c3ccc(F)cc32)CC1	none
Cc1cc(C)nc(N2C(=O)CC(C(=O)O)NC2=NCCc2c[nH]c3ccccc23)n1 (stereo not given)	none
Cc1c(NC(=O)C2CC(c3ccc(F)cc3)=NO2)c(=O)n(-c2ccccc2)n1C (stereo not given)	HSF1 inhib -83.9
Cc1cc(NC(=O)c2cc(-c3cccs3)on2)no1	none
CN(C)c1ccc(/C=C/c2nc3ccccc3s2)cc1	HSF1 inhib -80
CN1Cc2cccc3c2C(Cc2ccccc2S3)C1 (stereo not given)	T cruzi inh 58.4
O=C(Nc1ccccc1N1CCN(C(=O)c2ccccc2)CC1)c1ccc(Cl)cc1	none
COc1cc(COC(=O)c2cnc(C)cn2)c(OC)cc1Br	none
Cc1ccccc1NC(=S)N(CCCN1CCOCC1)Cc1cccnc1	none
O=C(c1ccc(CSc2nc3ccncc3[nH]2)cc1)N1CCN(c2cccc(Cl)c2)CC1	T cruzi inh 54.8
Cc1oc(-c2cccc(Cl)c2)nc1CS(=O)(=O)CC(=O)NC1CCCC1	none
COc1ccc(-c2n(CC(=O)OC3CC(C)CCC3C(C)C)c3ccccc3[n+]2C)cc1 (stereo not given)	GPR7 antagonist 93 (no result: Jurkat NFkB inh, 697 NFkB inh)
CCCn1c(C)cc(C(=O)COC(=O)c2cc(S(=O)(=O)NCC(C)C)c(Cl)cc2Cl)c1C	none
CCC(C)c1ccccc1NC(=O)c1cc2cccc([N+](=O)[O-])c2[nH]1 (stereo not given)	T cruzi inh 65.2
O=C(CN1CCCC1c1cccs1)Nc1cccc(S(=O)(=O)N2CCCC2)c1 (stereo not given)	none (no result: T cruzi inh, HSF-1 act, HSF1 inhib, GPR7 antagonist)
Cc1ccc(NC(=O)Cn2c(CCC(=O)O)ccc2-c2cccs2)cc1	HSF-1 act 62
COC(=O)c1c(NC(=O)c2nc3ccccc3s2)sc2c1CCN(C(C)=O)C2	none (no result: T cruzi inh, HSF-1 act, HSF1 inhib)
Cc1ccccc1Oc1nc2c(C)cccn2c(=O)c1/C=C(\C#N)C(=O)NC1CCS(=O)(=O)C1 (stereo not given)	HSF-1 act 71.8
O=S(=O)(c1ccc2ccccc2c1)N1CCC(c2nc(-c3ccncc3)no2)CC1	T cruzi inh 71.0
Cc1ccc(C)c(NC(=S)N2CCC(c3nc4ccccc4s3)CC2)c1	T cruzi inh 60
COc1ccc(C(=O)Nc2cc3c4c(c2)CC(=O)N4CCC3)cc1	none (no result: GPR7 antagonist)
COc1ccc(C(C)=O)cc1CC(=O)Nc1ccc2c(c1)CCC2	none
CCN(CC)S(=O)(=O)c1ccc(OCC2CCCCO2)c([N+](=O)[O-])c1 (stereo not given)	none
CCC(=O)N(CCC(c1ccco1)c1ccccc1OC)Cc1cccs1 (stereo not given)	HSF1 inhib -75.0, GPR7 antagonist 18.7
N=c1c2c(-c3ccccc3)c(-c3ccccc3)n(Cc3ccco3)c2ncn1CCCn1ccnc1	T cruzi inh 64.3 (no result: Jurkat NFkB inh, 697 NFkB inh)
N=c1c2c(-c3ccccc3)c(-c3ccccc3)n(Cc3ccccc3)c2ncn1CCO	T cruzi inh 57.3
O=C(CSc1nc2ccccc2[nH]1)Nc1ccc(F)c(F)c1	HSF1 inhib -61
O=C(CCc1nnc(CCCc2ccccc2)o1)NC(C1CC1)C1CC1	HSF-1 act 65
COc1ccc(CNC(=O)OCCN2CCN(S(=O)(=O)c3ccc(C)cc3)CCC2=O)cc1	HSF1 inhib -68
CC(C)NC(=O)N(C)C[C@H]1Oc2c(NC(=O)C3CCCCC3)cccc2C(=O)N([C@H](C)CO)C[C@@H]1C	none (no result: T cruzi inh, HSF-1 act, HSF1 inhib, GPR7 antagonist)
NS(=O)(=O)c1ccc(N/C=C\C(=O)c2ccc(F)cc2)cc1	HSF-1 act 73.7
CC(C)Oc1ccc(C(=O)O)cc1	HSF1 inhib -89
Cc1cc(=O)[nH]c2ccc(S(=O)(=O)NC3CCCCC3)cc12	none
COc1ccccc1CN(Cc1nc2ccccc2c(=O)[nH]1)C(=O)Nc1cccc(C)c1	none
COc1ccccc1C(=O)O/N=C(\N)c1ccccn1	none
COc1ccc2c(COC(=O)CCS(=O)(=O)c3ccc(C)cc3)cc(=O)oc2c1	HSF1 inhib -73 (no result: GPR7 antagonist)
CCOc1ccc(NC(=O)CN(C)C(=O)C2CC(=O)N(Cc3ccco3)C2)cc1OCC (stereo not given)	none (no result: T cruzi inh, HSF-1 act, HSF1 inhib, GPR7 antagonist)
Cc1ccc(Nc2c(N)c(=O)oc3ccccc23)cc1	HSF-1 act 161
O=C(c1ccccc1)N1N=C(C(F)(F)F)CC1(O)c1ccccc1 (stereo not given)	none
Cc1cc2c(cc1C)C(c1cccc([N+](=O)[O-])c1)CC(=O)N2 (stereo not given)	HSF-1 act 63
Cc1c(CN2CCC(CO)(Cc3ccccc3)CC2)c2ccccc2n1C	T cruzi inh 57
C/C(=N\OC(=O)NC1CCCCC1)c1sc(-c2ccccc2)nc1C	T cruzi inh 58.0
